An excerpt weighted towards active compounds, which were near 2.9% of everything screened.
M18AAP inhibitor – blocks P. falciparum M18 aspartyl aminopeptidase; recombinant PfM18AAP, H-Glu-NHMec fluorogenic cleavage; inhibition, % at 7.35 µM; hit rate 1.2% among 290,000;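 active = inhibition above the campaign mean inhibition over all tested compounds plus 3 SD, cut at about 28% in these data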;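 also: 0% = plate median of test compound wells and 100% = 2 mM ZnCl2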
PfG6PD inh – PfG6PD (Plasmodium falciparum) enzyme inhibition; inhibition, % at 20 µM; PfGluPho enzyme, NADPH resazurin-diaphorase fluorescence; hit rate 0.78% among 350,000;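 active = inhibition reaching at least a set limit at 20 µM in the primary screen, cut at about 59% in these data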;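 also: 0% = DMSO wells with substrate and 100% = DMSO wells lacking glucose-6-phosphate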
UBC13 polyUb – human UBC13 polyubiquitination inhibition. P61088. UBC13 polyubiquitin chain formation, TR-FRET. inhibition, % at 20 µM. hit rate 0.47% among 330,000. AID 485273; in the data active = inhibition above about 45%, passing the limit was not always enough
Target sequence (P61088 whole entry, looked up): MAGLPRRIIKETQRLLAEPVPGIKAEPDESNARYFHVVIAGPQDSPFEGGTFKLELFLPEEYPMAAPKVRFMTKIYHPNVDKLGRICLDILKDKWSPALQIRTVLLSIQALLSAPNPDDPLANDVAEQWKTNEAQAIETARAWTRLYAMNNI
EBNA-1 inhibitor – blocks EBNA-1 binding to DNA | AID 1950 | inhibition, % at 14.8 µM | hit rate 0.34% among 300,000 | EBNA-1 DNA binding, fluorescence polarization; in the data active = inhibition above about 28%
ZTA counter – counter-screen for EBNA-1 inhibitors: inhibitors of Epstein-Barr virus ZTA; ZTA-DNA binding, fluorescence polarization; inhibition, % at 11 µM; hit rate 0.15% among 320,000; AID 2234; in the data active = inhibition above about 33%
Target sequence (P03206 whole entry, looked up): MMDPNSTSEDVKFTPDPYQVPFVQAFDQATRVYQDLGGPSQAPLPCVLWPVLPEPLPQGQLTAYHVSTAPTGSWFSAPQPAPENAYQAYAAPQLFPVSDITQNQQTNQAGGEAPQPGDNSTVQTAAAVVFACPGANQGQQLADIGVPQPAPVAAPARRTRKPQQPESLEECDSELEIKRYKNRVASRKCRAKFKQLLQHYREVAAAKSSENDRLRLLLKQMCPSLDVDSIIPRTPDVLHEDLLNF
Apaf-1 inh – inhibitors of human Apaf-1 apoptosome; reconstituted apoptosome caspase-3 activity, DEVD-Rh110 fluorescence; hit rate 0.71% among 330,000; inhibition, % at 20 µM; active = inhibition of at least 40% at 20 µM;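 also: plate controls were DMSO wells for no effect and DEVD-CHO caspase inhibitor wells for full effect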
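Material: reconstituted apoptosome with Apaf-1, cytochrome c, caspase-9, procaspase-3, dATP. Technique: Rh110 fluorescence intensity. Buffer or medium: pH 7.5 Hepes buffer with CHAPS, BSA, DTT. Times: 30 min plus 50 min, RT.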
* marks the source's active call; other numbers are inactive results; / = no result given.

SMILES	M18AAP inhibitor	PfG6PD inh	UBC13 polyUb	EBNA-1 inhibitor	ZTA counter	Apaf-1 inh
CC(=O)c1ccc(N2CCN(C(=S)Nc3cccc(Cl)c3)CC2)cc1	2.2	-0.5	-3.8	55.9*	-2.3	-3.5
Cc1ccc(C2=NC(=O)/C(=C/c3cc(O)c(O)c(Br)c3)S2)cc1	48.4*	27.1	-22.3	/	/	22.1
CC(C)[C@H]1CN=C2N(CCNC(=O)CCC3CCCCC3)[C@H](Cc3ccc(O)cc3)CN21	-10.5	0.5	31.0	3.5	-9.2	5.3
COc1ccc(NC2CCCN(C(=O)C3=NNC(=O)CC3)C2)cc1 (stereo unspecified)	/	-1.5	/	/	/	/
Cc1cccc(C2Nc3ccccc3C(=O)N2NC(=O)c2ccc([N+](=O)[O-])cc2)n1 (stereo unspecified)	39.5*	-6.6	-6.7	-15.7	19.8	6.2
CC(=O)C[C@@H](O)CC(=O)[C@@H]1OC(=O)[C@@H](C)CCCCc2ccccc21	/	17.9	11.9	/	/	-3.1
O=c1/c(=C/c2ccccn2)sc2nc3ccccc3n12	36.1*	13.7	-1.5	-4.5	12.2	7.5
Cc1ccc(-c2csc(/C=C3\SC(C)C(=O)N3CC(=O)Nc3ccccc3F)n2)cc1 (stereo unspecified)	4.9	-4.4	-27.9	20.2	11.3	-7.2
CN(C)C1(CN=Cc2cc(Cl)cc([N+](=O)[O-])c2O)CCCCC1	29.7*	14.6	-47.4	10.4	20.1	25.5
CCO[C@@H]1OC(C(=O)O)=C[C@H](c2ccc(C(F)(F)F)cc2)[C@H]1CCCO	7.6	-15.7	-15.8	-11.1	-7.0	6.4
O=C1CC(c2ccco2)CC(O)=C1C=NCC1NCCc2ccccc21 (stereo unspecified)	28.8*	-6.8	0.5	-0.3	2.9	5.0
CN1C(=O)/C(=C/c2ccc(O)c([N+](=O)[O-])c2)NC1=S	10.5	-11.6	-159.6	6.6	2.4	4.6
CCOc1ccc(C(=O)NC(=S)Nc2ccc(N3CCCCC3)cc2)cc1[N+](=O)[O-]	1.8	64.5*	-7.9	9.4	5.8	10.8
COC(=O)CCC(=O)OC1(C)C(=O)C=C2C=C(C3CC3)N(Cc3ccccc3)C=C2C1=O (stereo unspecified)	/	57.6	-66.2	0.6	-7.1	42.2*
O=C(COc1ccc(Cl)cc1)NNC(=O)CSc1nncs1	28.9*	19.9	-3.5	5.6	-15.4	-10.1
O=C(COC(=O)c1ccc(N2CCCC2=O)cc1)c1ccccc1	1.0	11.9	4.5	7.3	-10.6	1.2
CCCc1cc(C(=O)Nc2sc(C)c(C)c2C(=O)OCC)no1	34.8*	43.4	-3.9	/	/	-3.7
CN(C(=O)c1cccc(NC(=O)Cc2ccc(NC(=O)C3CCCN(C(=O)c4ccccc4)C3)cc2)c1)C1CCCCC1 (stereo unspecified)	/	0.8	/	/	/	/
Cc1nc2ccc(S(=O)(=O)N(C)CC(=O)Nc3ccccc3F)cc2s1	-1.7	-2.7	3.8	-4.3	5.3	-7.2
O=C(CSc1nnc(-c2ccc(Br)cc2)o1)Nc1cccc(C(=O)O)c1	7.4	-11.0	10.9	0.3	11.8	-17.3
CCC1=NN(S(=O)(=O)c2ccc(C)cc2)C(O)(C(F)(F)F)C1 (stereo unspecified)	-8.9	-9.8	-8.8	-10.7	4.4	10.6
COc1ccc(N2CCN(c3ccc(NC(=O)/C=C\C(=O)O)cc3)CC2)cc1	31.3*	24.9	-7.0	2.2	-6.4	-1.6
Cc1ccc(/C=N/NC(=O)c2ccc3ccccc3c2)s1	10.4	-5.5	-14.2	17.1	-1.2	12.8
Cc1onc(-c2c(Cl)cccc2Cl)c1C(=O)N=C(N)N1CCCC1	-2.0	2.7	-13.3	-2.3	2.5	-9.9
CC(=O)Nc1ccc(OCC(O)CN2CCN(S(=O)(=O)c3ccc(NC(C)=O)cc3)CC2)cc1 (stereo unspecified)	-17.3	-4.3	0.3	5.1	-7.4	-21.5

Screening results deposited in PubChem BioAssay by several laboratories.
